Source: ChEMBL document CHEMBL2163307, “Antibiotic optimization and chemical structure stabilization of thiomuracin A” (J Med Chem, 2012)
Converted amounts (≈) assume the structure as drawn. The source made the active and inactive calls. The rule behind the calls is not given here.

Key:
Staphylococcus aureus [1] = assay: Antibacterial activity against methicillin-resistant Staphylococcus aureus isolate AKH Vienna A4.018 by broth microdilution method; type: functional
Summary of the method: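 Broth microdilution MIC following CLSI M07-A8 (2009) and M11-A7 guidelines.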

Streptococcus pyogenes = assay: Antibacterial activity against Streptococcus pyogenes ATCC BAA-595 by broth microdilution method; type: functional
Summary of the method: (§1)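 MIC by CLSI broth microdilution (M07-A8 for aerobes; M11-A7 for anaerobes).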

Enterococcus faecium = assay: Antibacterial activity against Enterococcus faecium 7130724 by broth microdilution method; type: functional; summary of the method: as §1
Enterococcus faecalis [2] = assay: Antibacterial activity against Enterococcus faecalis ATCC 29212 by broth microdilution method; type: functional; summary of the method: as §1
[3] = Antibacterial activity against Clostridium difficile ATCC 43255 by broth microdilution method; type: functional; conditions: Clostridioides difficile; summary of the method: as §1
Escherichia coli = assay: Inhibition of elongation factor Tu-mediated protein synthesis in Escherichia coli S30 extract after 2 hrs by luciferase reporter gene assay
Summary of the method: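 Coupled transcription/translation in E. coli S30 extract with pBESTluc template DNA, methionine-minus and cysteine-minus amino acid mixes, and S30 premix; test agent added as 40× stock in 20 μL reactions. Incubated 2 h at 37 °C; luciferase formed was read by luminescence after adding an equal volume of SteadyGlo reagent. Kirromycin and puromycin were positive controls; ampicillin was the negative control.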

[4] = Chemical stability of the compound in HCl at 50 degC; type: physicochemical; conditions: buffer
[5] = Chemical stability of the compound in HCl at room temperature; type: physicochemical; conditions: buffer
[6] = Chemical stability of the compound in water at 50 degC; type: physicochemical; conditions: buffer
[7] = Chemical stability of the compound in MeOH at room temperature; type: physicochemical
[8] = Chemical stability of the compound in water at room temperature; type: physicochemical; conditions: buffer
[9] = Solubility of the compound in DMF solution; type: physicochemical
[10] = Solubility of the compound in DMSO solution; type: physicochemical
[11] = Chemical stability of the compound in MeOH at 50 degC; type: physicochemical
Staphylococcus aureus [12] = assay: Antibacterial activity against Staphylococcus aureus ATCC 49951 infected in iv dosed CD1 mouse assessed as protection from lethal infection administered 1 hr and 5 hrs post-infection measured after 5 days; type: functional; conditions: for ED50: ATCC 49951, iv
Summary of the method: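 Female CD1 mice (21−25 g) infected ip with 1 × 10^8 CFU/mouse in 0.9% NaCl (10−100× minimal lethal dose). iv tail-vein bolus at 1 and 5 h post-inoculation, several dose levels, six mice per group. Watched 5 days with body temperature monitoring; moribund animals euthanized. ED50 with 95% CI from day-5 survival by probit analysis.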

Enterococcus faecalis [13] = assay: Ratio of daptomycin ED50 to compound ED50 for Enterococcus faecalis isolate NB04025 infected in iv dosed CD1 mouse; type: functional
Summary of the method: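 Female CD1 mice (21−25 g) infected intraperitoneally with 1 × 10^8 CFU/mouse E. faecalis in 50% sterile rat fecal extract. Single iv tail-vein bolus given immediately after inoculation, at several dose levels, to groups of six mice. Vehicle was 5% DMA, 30% PEG400, 10% cremophor EL, 5% 0.1 N NaOH and 50% pH 7.4 buffer; daptomycin was given in saline. Survival followed 5 days; ED50 with 95% CI by probit analysis of day-5 survival.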

Enterococcus faecalis [14] = assay: Antibacterial activity against Enterococcus faecalis isolate NB04025 infected in iv dosed CD1 mouse assessed as protection from lethal infection after 5 days; type: functional; conditions: for ED50: 120 h
Summary of the method: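 Female CD1 mice (21−25 g) infected ip with 1 × 10^8 CFU/mouse in 50% sterile rat fecal extract (10−100× minimal lethal dose). Single iv tail-vein bolus immediately after inoculation, several dose levels, six mice per group. Observed 5 days with implanted temperature transponders; moribund mice euthanized. ED50 with 95% CI from day-5 survival by probit analysis.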

Enterococcus faecalis [15] = assay: Antibacterial activity against Enterococcus faecalis isolate NB04025; type: functional
[16] = AUC in Sprague-Dawley rat at 1 mg/kg, iv; type: ADME, organism-based; parameters: dose 1 mg/kg, route intravenous; conditions: plasma
Summary of the method: (§2)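 Intravenous PK (N = 2) in male Sprague−Dawley rats (220−270 g, about 6−10 weeks old) with dual jugular vein cannulas. Rats were fasted overnight before dosing and for 8 h after. Blood was collected into K2EDTA tubes and plasma was assayed by LC-MS/MS.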

Staphylococcus aureus [17] = assay: Antibacterial activity against Staphylococcus aureus ATCC 49951; type: functional
[18] = Half life in Sprague-Dawley rat at 1 mg/kg, iv; type: ADME, organism-based; parameters: dose 1 mg/kg, route intravenous; conditions: in vivo; summary of the method: as §2
[19] = Volume of distribution at steady state in Sprague-Dawley rat at 1 mg/kg, iv; type: ADME, organism-based; parameters: dose 1 mg/kg, route intravenous; conditions: in vivo, read-out: Vdss; summary of the method: as §2
[20] = Clearance in Sprague-Dawley rat at 1 mg/kg, iv; type: ADME, organism-based; parameters: dose 1 mg/kg, route intravenous; conditions: in vivo; summary of the method: as §2

SMILES | MIC (Staphylococcus aureus [1]) [mg/L] | MIC (Streptococcus pyogenes) [mg/L] | MIC (Enterococcus faecium) [mg/L] | MIC (Enterococcus faecalis [2]) [mg/L] | MIC [3] [mg/L] | further results
C=C(NC(=O)c1csc(-c2ccc3c(n2)-c2csc(n2)-c2csc(n2)[C@H]([C@@H](C)[C@@H]2CO2)NC(=O)[C@H](Cc2ccc(OC)cc2)NC(=O)c2csc(n2)[C@H]([C@H](O)c2ccccc2)NC(=O)c2nc(sc2C)[C@H](CC(N)=O)NC(=O)c2csc-3n2)n1)C(=O)NC(=C)C(=O)OC | > 32 | > 32 | 8 (≈ 5.85 µM) | 8 (≈ 5.85 µM) | 1 (≈ 0.731 µM) | inhibition (Escherichia coli): inactive
C=C(NC(=O)C(=C)NC(=O)c1csc(-c2ccc3c(n2)-c2csc(n2)-c2csc(n2)[C@H]([C@@H](C)[C@@H]2CO2)NC(=O)[C@H](Cc2ccc(O)cc2)NC(=O)c2csc(n2)[C@H]([C@H](O)c2ccccc2)NC(=O)c2nc(sc2C)[C@H](CC(N)=O)NC(=O)c2csc-3n2)n1)C(=O)O [THIOMURACIN A] | 0.5 (≈ 0.373 µM) | 0.5 (≈ 0.373 µM) | 0.5 (≈ 0.373 µM) | 0.5 (≈ 0.373 µM) | 0.03 (≈ 0.0224 µM) | Stability [4]: Unstable; Stability [5]: Stable; Stability [6]: Unstable; Stability [7]: Stable; Stability [8]: Stable; solubility [9]: soluble; solubility [10]: soluble; Stability [11]: Unstable
Cc1sc2nc1C(=O)N[C@@H]([C@H](O)c1ccccc1)c1nc(cs1)C(=O)N[C@@H](Cc1ccc(O)cc1)C(=O)N1C[C@H](O)[C@H](C)[C@H]1c1nc(cs1)-c1nc(cs1)-c1nc(-c3nc(C(N)=O)cs3)ccc1-c1nc(cs1)C(=O)N[C@H]2CC(N)=O | 0.25 (≈ 0.208 µM) | 1 (≈ 0.833 µM) | 0.5 (≈ 0.417 µM) | 0.25 (≈ 0.208 µM) | < 0.008 | Activity (Staphylococcus aureus [12]): Dose-dependent effect; ED50 (Staphylococcus aureus [12]): 8 mg/kg; Ratio ED50 (Enterococcus faecalis [13]): 2; Activity (Enterococcus faecalis [14]): Dose-dependent effect; ED50 (Enterococcus faecalis [14]): 1.5 mg/kg; MIC (Enterococcus faecalis [15]): 0.125 mg/L (≈ 0.104 µM); AUC [16]: 1350 nM·h; MIC (Staphylococcus aureus [17]): 1 mg/L (≈ 0.833 µM); half-life [18]: 3.4 h; Vd [19]: 0.134 L/kg; clearance [20]: 0.606 L/h/kg
Cc1sc2nc1C(=O)N[C@@H]([C@H](O)c1ccccc1)c1nc(cs1)C(=O)N[C@@H](Cc1ccc(O)cc1)C(=O)N[C@@H]([C@@H](C)[C@@H](O)CCl)c1nc(cs1)-c1nc(cs1)-c1nc(-c3nc(C(N)=O)cs3)ccc1-c1nc(cs1)C(=O)N[C@H]2CC(N)=O | 0.5 (≈ 0.404 µM) | 2 (≈ 1.62 µM) | 0.5 (≈ 0.404 µM) | 0.25 (≈ 0.202 µM) | 0.25 (≈ 0.202 µM) | 
C=C(NC(=O)c1csc(-c2ccc3c(n2)-c2csc(n2)-c2csc(n2)[C@H]([C@@H](C)[C@@H]2CO2)NC(=O)[C@H](Cc2ccc(O)cc2)NC(=O)c2csc(n2)[C@H]([C@H](O)c2ccccc2)NC(=O)c2nc(sc2C)[C@H](CC(N)=O)NC(=O)c2csc-3n2)n1)C(=O)NC(=C)C(=O)OC | > 32 | > 32 | 8 (≈ 5.91 µM) | 8 (≈ 5.91 µM) | 1 (≈ 0.739 µM) | inhibition (Escherichia coli): inactive
Cc1sc2nc1C(=O)N[C@@H]([C@H](O)c1ccccc1)c1nc(cs1)C(=O)N[C@@H](Cc1ccc(O)cc1)C(=O)N[C@@H]([C@@H](C)[C@@H](O)CO)c1nc(cs1)-c1nc(cs1)-c1nc(-c3nc(C(N)=O)cs3)ccc1-c1nc(cs1)C(=O)N[C@H]2CC(N)=O | > 32 | > 32 | > 32 | > 32 | 2 (≈ 1.64 µM) | 
Cc1sc2nc1C(=O)N[C@@H]([C@H](O)c1ccccc1)c1nc(cs1)C(=O)N[C@@H](Cc1ccc(O)cc1)C(=O)N[C@@H]([C@@H](C)[C@@H](O)CN)c1nc(cs1)-c1nc(cs1)-c1nc(-c3nc(C(N)=O)cs3)ccc1-c1nc(cs1)C(=O)N[C@H]2CC(N)=O | 2 (≈ 1.64 µM) | > 32 | 1 (≈ 0.821 µM) | 1 (≈ 0.821 µM) | 1 (≈ 0.821 µM) | 
CCCCCCCCCC(=O)N[C@@H](Cc1c[nH]c2ccccc12)C(=O)N[C@H](CC(N)=O)C(=O)N[C@@H](CC(=O)O)C(=O)N[C@@H]1C(=O)NCC(=O)N[C@@H](CCCN)C(=O)N[C@@H](CC(=O)O)C(=O)N[C@H](C)C(=O)N[C@@H](CC(=O)O)C(=O)NCC(=O)N[C@H](CO)C(=O)N[C@@H]([C@H](C)CC(=O)O)C(=O)N[C@@H](CC(=O)c2ccccc2N)C(=O)O[C@@H]1C |  |  |  |  |  | Activity (Staphylococcus aureus [12]): Dose-dependent effect; ED50 (Staphylococcus aureus [12]): 0.3 mg/kg; Activity (Enterococcus faecalis [14]): Dose-dependent effect; ED50 (Enterococcus faecalis [14]): 3 mg/kg
Cc1sc2nc1C(=O)NCc1nc(cs1)C(=O)N[C@@H](Cc1ccc(O)cc1)C(=O)N1C[C@H](O)[C@H](C)[C@H]1c1nc(cs1)-c1nc(cs1)-c1nc(-c3nc(C(N)=O)cs3)ccc1-c1nc(cs1)C(=O)N[C@H]2CC(N)=O | 2 (≈ 1.83 µM) | > 32 | 4 (≈ 3.66 µM) | 4 (≈ 3.66 µM) |  | 
Cc1sc2nc1C(=O)N[C@@H]([C@H](O)c1ccccc1)c1nc(cs1)C(=O)N[C@@H](Cc1ccc(O)cc1)C(=O)N[C@@H]([C@@H](C)[C@@H]1CO1)c1nc(cs1)-c1nc(cs1)-c1nc(-c3nc(C(N)=O)cs3)ccc1-c1nc(cs1)C(=O)N[C@H]2CC(N)=O | 0.5 (≈ 0.417 µM) | 2 (≈ 1.67 µM) | 0.125 (≈ 0.104 µM) | 0.25 (≈ 0.208 µM) | 0.003 (≈ 0.0025 µM) | 
C=C(NC(=O)c1csc(-c2ccc3c(n2)-c2csc(n2)-c2csc(n2)[C@H]([C@@H](C)[C@@H]2CO2)NC(=O)[C@H](Cc2ccc(OC(C)=O)cc2)NC(=O)c2csc(n2)[C@H]([C@H](OC(C)=O)c2ccccc2)NC(=O)c2nc(sc2C)[C@H](CC(N)=O)NC(=O)c2csc-3n2)n1)C(=O)NC(=C)C(=O)OC | > 32 | > 32 | 32 (≈ 22.3 µM) | 32 (≈ 22.3 µM) | > 4 | inhibition (Escherichia coli): inactive
